The record followed here is BindingDB's records for doi:10.1021/acs.jnatprod.7b00271 (University of Eastern Piedmont, 2017).

Structures are written as SMILES.

Experiment [1] addresses Signal transducer and activator of transcription 3 (Homo sapiens, UniProt P40763). In words: Inhibition of IFN-gamma stimulated STAT3 (unknown origin) expressed in human HeLa cells after 6 hrs by luciferase reporter gene assay. An outline of the steps:
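HeLa-STAT3-Luc cells stimulated with γIFN (20 IU/mL) with or without compounds for 6 h. PBS-washed cells lysed 15 min at room temperature and luciferase RLU measured. Values expressed as percent inhibition of IFN-γ-induced activity (taken as 100%). Mean of at least five independent experiments.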
(In a reporter assay the amount or activity of a reporter protein is the signal.)

In experiment [2] the target is T1, Nuclear factor erythroid 2-related factor 2 (Homo sapiens, UniProt Q16236).
T1 sequence (Q16236 whole entry): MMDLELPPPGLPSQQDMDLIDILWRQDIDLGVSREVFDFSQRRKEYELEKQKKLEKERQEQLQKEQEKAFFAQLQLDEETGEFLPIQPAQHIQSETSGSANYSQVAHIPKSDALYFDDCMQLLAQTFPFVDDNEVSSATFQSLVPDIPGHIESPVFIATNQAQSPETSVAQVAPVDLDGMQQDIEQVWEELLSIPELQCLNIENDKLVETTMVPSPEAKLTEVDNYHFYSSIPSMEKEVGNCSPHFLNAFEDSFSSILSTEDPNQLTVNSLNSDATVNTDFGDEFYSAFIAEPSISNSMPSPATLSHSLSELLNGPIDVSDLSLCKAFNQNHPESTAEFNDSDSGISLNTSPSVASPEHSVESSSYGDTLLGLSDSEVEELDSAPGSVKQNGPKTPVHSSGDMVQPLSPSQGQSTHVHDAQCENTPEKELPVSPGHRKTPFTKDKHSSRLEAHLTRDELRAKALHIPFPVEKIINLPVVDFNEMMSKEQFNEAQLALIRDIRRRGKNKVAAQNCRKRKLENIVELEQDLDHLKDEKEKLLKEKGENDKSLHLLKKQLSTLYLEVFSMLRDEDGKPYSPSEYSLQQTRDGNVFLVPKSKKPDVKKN
Briefly: Activation of Nrf2 (unknown origin) expressed in human HaCaT-ARE-luc cells after 6 hrs by luciferase reporter gene assay. The method in brief: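 HaCaT-ARE-Luc keratinocytes in DMEM with 10% FBS, 37 °C, 5% CO2, exposed to compounds for 6 h. Cells then washed with PBS and lysed (Tris-phosphate pH 7.8, MgCl2, DTT, Triton X-100, glycerol, 15 min RT). Luciferase RLU read on the supernatant and EC50 derived. Mean of at least five independent experiments.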

Signal transducer and activator of transcription 3, sequence (P40763 whole entry): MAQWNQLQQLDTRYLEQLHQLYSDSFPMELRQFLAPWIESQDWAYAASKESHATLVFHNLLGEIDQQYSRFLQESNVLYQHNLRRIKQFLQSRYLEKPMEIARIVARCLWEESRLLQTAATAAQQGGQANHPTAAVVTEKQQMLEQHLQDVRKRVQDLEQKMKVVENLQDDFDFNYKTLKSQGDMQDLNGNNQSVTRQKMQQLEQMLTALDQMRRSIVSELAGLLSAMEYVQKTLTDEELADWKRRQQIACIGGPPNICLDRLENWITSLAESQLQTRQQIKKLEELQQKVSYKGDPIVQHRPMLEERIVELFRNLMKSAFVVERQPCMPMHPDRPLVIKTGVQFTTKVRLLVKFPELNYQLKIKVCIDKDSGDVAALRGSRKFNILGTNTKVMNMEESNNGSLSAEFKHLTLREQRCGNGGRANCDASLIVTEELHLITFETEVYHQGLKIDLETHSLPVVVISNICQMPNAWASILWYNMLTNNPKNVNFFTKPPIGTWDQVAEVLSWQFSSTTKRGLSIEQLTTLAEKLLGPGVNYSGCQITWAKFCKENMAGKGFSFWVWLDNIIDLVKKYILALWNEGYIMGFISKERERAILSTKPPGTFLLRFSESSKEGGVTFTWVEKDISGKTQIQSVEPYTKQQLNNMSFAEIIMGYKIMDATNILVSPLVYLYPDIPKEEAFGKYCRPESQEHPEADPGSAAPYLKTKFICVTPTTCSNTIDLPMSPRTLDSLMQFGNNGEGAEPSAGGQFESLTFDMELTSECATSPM

The IC50 is the midpoint of a concentration-inhibition curve. For orientation: EC50 means the concentration at which the effect is half-maximal. In experiment [1], `COC(=O)[C@]12CCC(C)(C)C[C@H]1C1=CC[C@@H]3[C@@]4(C)C=C(I)C(=O)C(C)(C)[C@@H]4CC[C@@]3(C)[C@]1(C)CC2` yielded a 50% inhibitory concentration (IC50) above 25 µM. Besides, the EC50 in experiment [2] is above 25 µM.

In experiment [1], `COC(=O)[C@]12CCC(C)(C)C[C@H]1C1=CC[C@@H]3[C@@]4(C)CC(C#N)=C(O)C(C)(C)[C@@H]4CC[C@@]3(C)[C@]1(C)CC2` gave an IC50 above 25 µM. Besides, the EC50 in experiment [2] was above 25 µM.

In experiment [1], `COC(=O)[C@]12CCC(C)(C)C[C@H]1C1=CC[C@@H]3[C@@]4(C)C=C(c5ccc(C#N)cc5)C(=O)C(C)(C)[C@@H]4CC[C@@]3(C)[C@]1(C)CC2` registered an IC50 above 25 µM. The EC50 in experiment [2] was above 25 µM.

In experiment [1], `COC(=O)[C@]12CCC(C)(C)C[C@H]1C1=CC[C@@H]3[C@@]4(C)CCC(=O)C(C)(C)[C@@H]4CC[C@@]3(C)[C@]1(C)CC2` returned an IC50 above 25 µM. The compound further returned a 50% effective concentration (EC50) in experiment [2] above 25 µM.

Turning to `COC(=O)[C@]12CCC(C)(C)C[C@H]1C1=CC[C@@H]3[C@@]4(C)C=C(Br)C(=O)C(C)(C)[C@@H]4CC[C@@]3(C)[C@]1(C)CC2`, in experiment [1], the IC50 is above 25 µM. In addition, the EC50 in experiment [2] was found to be 11.5 µM.

`COC(=O)[C@]12CCC(C)(C)C[C@H]1C1=CC[C@@H]3[C@@]4(C)C=C(c5ccccc5)C(=O)C(C)(C)[C@@H]4CC[C@@]3(C)[C@]1(C)CC2` registered an IC50 in experiment [1] above 25 µM. This compound came in with an EC50 in experiment [2] above 25 µM.

Take `COC(=O)[C@]12CCC(C)(C)C[C@H]1C1=CC[C@@H]3[C@@]4(C)C=C(C#Cc5ccccc5)C(=O)C(C)(C)[C@@H]4CC[C@@]3(C)[C@]1(C)CC2`: in experiment [1], the IC50 is above 25 µM. Further, the EC50 in experiment [2] is above 25 µM.

On to `COC(=O)C1=C[C@]2(C)[C@H]3CC=C4[C@@H]5CC(C)(C)CC[C@]5(C(=O)OC)CC[C@@]4(C)[C@]3(C)CC[C@H]2C(C)(C)C1=O`, for which the IC50 in experiment [1] is above 25 µM. This compound also gave an EC50 in experiment [2] above 25 µM.

Regarding `COC(=O)[C@]12CCC(C)(C)C[C@H]1C1=CC[C@@H]3[C@@]4(C)C=C(OC(C)=O)C(=O)C(C)(C)[C@@H]4CC[C@@]3(C)[C@]1(C)CC2`, in experiment [1], the IC50 is above 25 µM. This compound also had an EC50 in experiment [2] above 25 µM.

In experiment [1], `COC(=O)[C@]12CCC(C)(C)C[C@H]1C1=CC[C@@H]3[C@@]4(C)Cc5cnoc5C(C)(C)[C@@H]4CC[C@@]3(C)[C@]1(C)CC2` came in with an IC50 above 25 µM. The compound also registered an EC50 in experiment [2] above 25 µM.

Regarding `COC(=O)[C@]12CCC(C)(C)C[C@H]1C1=CC[C@@H]3[C@@]4(C)C=CC(=O)C(C)(C)[C@@H]4CC[C@@]3(C)[C@]1(C)CC2`, the IC50 in experiment [1] was above 25 µM. In addition, in experiment [2], the EC50 was above 25 µM.

In experiment [1], `CCOC(=O)/C=C/C1=C[C@]2(C)[C@H]3CC=C4[C@@H]5CC(C)(C)CC[C@]5(C(=O)OC)CC[C@@]4(C)[C@]3(C)CC[C@H]2C(C)(C)C1=O` had an IC50 above 25 µM. Further, the EC50 in experiment [2] was above 25 µM.

Turning to `COC(=O)[C@]12CCC(C)(C)C[C@H]1C1=CC[C@@H]3[C@@]4(C)CC(C=O)=C(O)C(C)(C)[C@@H]4CC[C@@]3(C)[C@]1(C)CC2`, in experiment [1], the IC50 is above 25 µM. In experiment [2], this compound came in with an EC50 above 25 µM.

The compound `COC(=O)[C@]12CCC(C)(C)C[C@H]1C1=CC[C@@H]3[C@@]4(C)C=C(C(=O)O)C(=O)C(C)(C)[C@@H]4CC[C@@]3(C)[C@]1(C)CC2` yielded an IC50 in experiment [1] of 25.7 µM. In addition, in experiment [2], the EC50 is 2.45 µM.

As to `COC(=O)[C@]12CCC(C)(C)C[C@H]1C1=CC[C@@H]3[C@@]4(C)C=C(C#N)C(=O)C(C)(C)[C@@H]4CC[C@@]3(C)[C@]1(C)CC2`, in experiment [2], the EC50 was determined as 1.1 µM.

Regarding `COC(=O)[C@]12CCC(C)(C)C[C@H]1C1=CC[C@@H]3[C@@]4(C)C=C(c5ccc(OC)cc5)C(=O)C(C)(C)[C@@H]4CC[C@@]3(C)[C@]1(C)CC2`, the IC50 in experiment [1] is above 25 µM. Besides, in experiment [2], the concentration giving a half-maximal response (EC50) is above 25 µM.

In experiment [2], `COC(=O)[C@]12CCC(C)(C)C[C@H]1[C@H]1C(=O)C=C3[C@@]4(C)C=C(C#N)C(=O)C(C)(C)[C@@H]4CC[C@@]3(C)[C@]1(C)CC2` [CDDO-Me, 2] showed an EC50 of 0.06 µM.

Take `CC1(C)CC[C@]2(C(=O)O)CC[C@]3(C)C(=CC[C@@H]4[C@@]5(C)CC[C@H](O)C(C)(C)[C@@H]5CC[C@]43C)[C@@H]2C1` [Oleanolic acid (OA)(Compound 1)]: in experiment [1], the IC50 was above 50 µM.
